Key:
[1] = test system: Human immunodeficiency virus; assay: Antiviral activity against HIV NL4.3 harboring renilla luciferase infected in human MT2 cells pretreated for 2 hrs followed by viral infection measured after 48 to 96 hrs post infection by luciferase reporter gene assay; assay type: functional, organism-based; conditions: Human immunodeficiency virus 1, NL4.3, MT2
In short: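 Recombinant NL4.3-Ren virus assay in MT-2 cells. EC50 is given in μM unless stated otherwise.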

[2] = Selectivity index, ratio of CC50 for human MT2 cells to EC50 for HIV NL4.3 harboring renilla luciferase infected in human MT2 cells; assay type: toxicity, cell-based; conditions: read-out: Ratio CC50/EC50
In short: (§1)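 Selectivity index is CC50 divided by EC50: Vero CC50 over CHIKV EC50, or MT-2 CC50 over NL4.3-Ren EC50 (HIV). Inputs are in μM unless stated otherwise.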

Chikungunya virus = assay: Antiviral activity against Chikungunya virus Indian ocean strain 899 infected in African green monkey Vero cells assessed as reduction in virus-induced cytopathic effect by MTS assay; assay type: functional, organism-based; conditions: Indian ocean 899, Vero
[3] = Cytotoxicity against African green monkey Vero cells assessed as morphological changes by microscopic method; assay type: cell-based; conditions: chlorocebus sabaeus
[4] = Cytotoxicity against human MT2 cells by Celltiter-Glo assay; assay type: cell-based
[5] = Selectivity index, ratio of CC50 for African green monkey Vero cells to EC50 for Chikungunya virus Indian ocean strain 899 infected in African green monkey Vero cells; assay type: toxicity; conditions: read-out: Ratio CC50/EC50; in short: as §1

Structure (SMILES) | EC50 [1] | selectivity ratio [2] | EC50 (Chikungunya virus) | CC50 [3] | CC50 [4] | selectivity ratio [5]
C/C=C(\C)C(=O)O[C@@H]1[C@@H](C)[C@]2(O)[C@@H]3C=C(C)C(=O)[C@@H]3CC(CO)=C[C@H]2[C@@H]2C(C)(C)[C@]12OC(=O)C(C)C | 4.19 µM | > 12 | 17 µM | 116 µM | > 50 µM | 7
C/C=C(\C)C(=O)O[C@@H]1[C@@H](C)[C@]2(O)[C@@H]3C=C(C)C(=O)[C@H]3CC(CO)=C[C@H]2[C@@H]2C(C)(C)[C@]12OC(=O)C(C)C | 0.013 µM | > 3920 | 1 µM | 20 µM | > 50 µM | 25
C/C=C(\C)C(=O)O[C@@H]1[C@@H](C)[C@]2(O)[C@@H]3C=C(C)C(=O)[C@H]3CC(C)=C[C@H]2[C@@H]2C(C)(C)[C@]12OC(=O)C(C)C |  |  |  | 154 µM | > 50 µM | 
C=C1[C@H](OC(C)=O)[C@@H](OC(C)=O)[C@@H](OC(C)=O)C(C)(C)/C=C/[C@@H](C)C(=O)[C@@]2(OC(C)=O)C[C@@](C)(OC(C)=O)[C@H](OC(C)=O)[C@@H]2[C@H]1OC(C)=O |  |  | 13.8 µM | > 144 µM |  | > 10
CC(=O)O[C@@H]1[C@@H](C)[C@]2(O)[C@@H]3C=C(C)C(=O)[C@H]3CC(CO)=C[C@H]2[C@@H]2C(C)(C)[C@]12OC(=O)C(C)C | 0.054 µM | > 919 | 0.44 µM | 172 µM | > 50 µM | 390
C=C1[C@H](OC(C)=O)[C@@H](O)[C@@H](OC(C)=O)C(C)(C)/C=C/[C@@H](C)C(=O)[C@@]2(OC(C)=O)C[C@@](C)(OC(C)=O)[C@H](OC(C)=O)[C@@H]2[C@H]1OC(C)=O |  |  | > 153 µM |  |  | 
CCCCCCCCCCCCCC(=O)O[C@@H]1[C@@H](C)[C@@]2(O)[C@@H](C=C(CO)C[C@]3(O)C(=O)C(C)=C[C@@H]23)[C@@H]2C(C)(C)[C@]12OC(C)=O [PHORBOL MYRISTATE ACETATE] |  |  |  |  |  | 1960
CC(=O)O[C@@]12C[C@@H](C)[C@@]3(O)[C@@H](C=C(CO)C[C@]4(O)C(=O)C(C)=C[C@@H]34)[C@@H]1C2(C)C [PROSTRATIN] | 0.226 µM | > 22 |  |  | > 50 µM | 30
